Test results reported in article PMC7497186 (The Journal of Pharmacy and Pharmacology, 2020).
Read-outs that look alike come from different tables or passages of the source.

Tests used:
[1] = target: T1, human recombinant 5-LOX (Homo sapiens, UniProt P09917); assay: 5-LOX inhibition, UV-Vis spectrophotometric assay; assay type: biochemical; settings: for inhibition at 10 µM: read-out: % inhibition of 5-LOX
T1 sequence (P09917 1-674): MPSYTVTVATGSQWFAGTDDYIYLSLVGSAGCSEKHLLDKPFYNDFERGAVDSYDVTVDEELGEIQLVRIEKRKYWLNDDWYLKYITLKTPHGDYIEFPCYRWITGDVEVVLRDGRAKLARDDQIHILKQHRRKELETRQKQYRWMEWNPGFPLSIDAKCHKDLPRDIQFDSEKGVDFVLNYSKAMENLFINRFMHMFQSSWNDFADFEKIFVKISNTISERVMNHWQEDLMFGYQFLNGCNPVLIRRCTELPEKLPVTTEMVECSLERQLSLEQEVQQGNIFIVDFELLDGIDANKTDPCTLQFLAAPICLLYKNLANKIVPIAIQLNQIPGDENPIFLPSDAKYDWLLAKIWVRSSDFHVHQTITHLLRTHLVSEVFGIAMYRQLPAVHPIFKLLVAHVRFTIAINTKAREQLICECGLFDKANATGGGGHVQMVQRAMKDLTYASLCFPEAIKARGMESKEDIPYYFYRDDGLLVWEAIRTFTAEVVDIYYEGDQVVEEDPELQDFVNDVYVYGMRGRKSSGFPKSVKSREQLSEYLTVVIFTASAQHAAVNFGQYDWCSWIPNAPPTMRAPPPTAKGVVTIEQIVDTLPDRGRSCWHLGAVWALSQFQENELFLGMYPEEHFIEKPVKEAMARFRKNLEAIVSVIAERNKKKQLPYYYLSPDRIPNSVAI
Method in brief: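 Human recombinant 5-LOX (0.5 unit/ml final) pre-incubated 5 min at RT in the dark with test compound, CaCl2 (0.4 mm final), L-α-phosphatidylcholine type II-S (24 µg/ml final) and ATP (0.2 mm final). Reaction started with arachidonic acid (50 µm final) in quartz microcuvettes. 5-HpETE conjugated diene formation followed as absorbance increase at 234 nm (ε = 25 000 M−1 cm−1).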

[2] = system: IL-8 from LPS-induced SW480 cells; assay: IL-8 from LPS-induced SW480 cells; assay type: cell-based, human; settings: for level of IL-8: 10 µM, LPS-induced SW480 cells, CTRL 1 3.324 ± 0.076; for inhibition at 10 µM: Homo sapiens, SW480, read-out: % inhibition of IL-8 over CTRL 1
[3] = system: IL-6 in THP-1 macrophages; assay: Cytokine profiling THP-1 macrophages: IL-6; assay type: cell-based, human; settings: for level of IL-6: 24 h, CTRL 1 1.666 ± 0.256; for inhibition at 10 µM: Homo sapiens, THP-1, read-out: IL-6 inhibition over CTRL 1
[4] = system: TNF-α in THP-1 macrophages; assay: Cytokine profiling THP-1 macrophages: TNF-α; assay type: cell-based, human; settings: for level of TNF-α: CTRL 1 22.305 ± 2.753; for inhibition at 10 µM: Homo sapiens, THP-1, read-out: % inhibition of TNF-α
[5] = system: SW480 cells; assay: Cytotoxicity, acid phosphatase assay, SW480 cells; assay type: cell-based, human; settings: 10, 30 and 50 µM, 24 h
Method in brief: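 SW480 cells seeded at 4 × 10^4 per well 24 h before compound exposure, then exposed to test compound for 24 h. Wells washed with PBS. Acid phosphatase substrate (p-nitrophenyl phosphate in sodium acetate, 0.1% Triton X-100, pH 5.5) added for 1 h at 37°C, 5% CO2, in the dark. Stopped with NaOH; absorbance read at 405 nm. Mean ± SEM, n = 4.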

[6] = system: nitric oxide (NO) released from SW480 cells; assay: Nitric oxide inhibition, GREISS assay, LPS-induced SW480 cells; assay type: cell-based, human; settings: for inhibition at 10 µM: SW480, read-out: % inhibition of NO released; for % inhibition of NO released: 10 µM, mean ± SEM, n = 3
Method in brief: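 SW480 cells stimulated with 1 µg/ml S. typhimurium LPS plus IFN-γ for 48 h at 37°C, 5% CO2. Fresh supernatant mixed with an equal volume of sulphanilamide for 10 min at RT in the dark, then NED added for 20 min. Absorbance read at 540 nm; nitrite quantified against a 0–100 NO2 standard curve. Mean ± SEM, n = 3.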

[7] = system: IL-10−/− colitis mice; settings: IL-10 -/- murine model of colitis; cited from earlier work
[8] = system: DSS colitis mice; settings: cited from earlier work
[9] = system: THP-1 macrophages; assay: Cytotoxicity, acid phosphatase assay, THP-1 macrophages; assay type: cell-based, human; settings: 10, 30 and 50 µM, 24 h
Method in brief: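 THP-1 monocytes seeded at 4 × 10^4 per well, PMA-differentiated for 48 h, then rested for 3 days. Macrophages exposed to test compound for 24 h and washed with PBS. p-Nitrophenyl phosphate substrate (sodium acetate, 0.1% Triton X-100, pH 5.5) added for 1 h at 37°C in the dark. Stopped with NaOH; read at 405 nm. Mean ± SEM, n = 4.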

[10] = system: nitric oxide (NO) released from SW480 cells; settings: read-out: IC50 NO inhibition, reported value; literature value; cited from earlier work
[11] = system: IL-1β in THP-1 macrophages; assay: Cytokine profiling THP-1 macrophages: IL-1β; assay type: cell-based, human; settings: 10 µM, LPS-stimulated THP-1 macrophages; CTRL 1 0.329 ± 0.042
[12] = 10 µM, LPS-stimulated THP-1 macrophages
[13] = Homo sapiens, SW480, read-out: IC50 NO inhibition

Row | IC50 [6, 13] [µM] | inhibition at 10 µM [1] [%] | Compound | level of IL-8 [2] [pg/µg ml] | inhibition at 10 µM [2] [%] | level of IL-6 [3, 12] [pg/µg ml] | level of TNF-α [4, 12] [pg/µg ml] | % inhibition of NO released ([6]; LPS-induced SW480 cells) | other results
1 | 48.7 | – | C[C@]12CCC(=O)C=C1CC[C@@H]1[C@@H]2[C@@H](O)C[C@@]2(C)[C@H]1CC[C@]2(O)C(=O)CO [hydrocortisone, reference compound] | – | – | – | – | – | inhibition at 10 µM ([6]; Homo sapiens): 43.5 ± 12.3%
2 | – | 45.2 ± 5.36 | CC(c1cc2ccccc2s1)N(O)C(N)=O (stereo not drawn) [zileuton, reference compound] | – | – | – | – | – | –

Continued, compound first:

Row | Compound | IC50 [6, 13] [µM] | inhibition at 10 µM [1] [%] | level of IL-8 [2] [pg/µg ml] | inhibition at 10 µM [2] [%] | level of IL-6 [3, 12] [pg/µg ml] | level of TNF-α [4, 12] [pg/µg ml] | % inhibition of NO released ([6]; LPS-induced SW480 cells) | other results
3 | CC(Cc1ccc(O)c(O)c1)C(C)Cc1ccc(O)c(O)c1 (stereo not drawn) [NDGA, nordihydroguaiaretic acid, reference compound] | – | – | – | – | – | – | – | % inhibition of 5-LOX ([1]; screened at 10 µM, mean ± SEM, n = 3): 51.92 ± 1.01%
4 | O=C(O)c1ccc(C[C@@]2(C3=Cc4ccccc4C3)Cc3ccccc3[C@H]2O)cc1 [compound 2, 4-(((1'S,2'S)-1'-hydroxy-1',3'-dihydro-1H,2'H-[2,2'-biinden]-2'-yl)methyl)benzoic acid] | 19.7 ± 7.88 | 45.3 ± 5.28 | 2.529 ± 0.058 | 23.9 | 0.132 ± 0.038 | 11.613 ± 0.162 | – | inhibition at 10 µM [3]: 92.1%; inhibition at 10 µM [4]: 45.2%; cytotoxicity in SW480 cells [5]: no cytotoxicity effects; inhibition at 10 µM ([6]; Homo sapiens): 56.5 ± 3.09%; DAI [7]: reduced; colon cytokine levels of TNFα, IL-6 and IL1b ([8]; DSS colitis mice): reduced; DAI ([8]; acute 5% DSS murine model of colitis): reduced; MPO activity, a measure of inflammatory cell infiltration ([8]; murine model of colitis, model not given): significantly reduced; cytotoxicity in THP-1 macrophages [9]: no cytotoxicity effects
5 | O=C(O)c1ccc(C[C@@]2(C3=Cc4ccccc4C3)Cc3ccccc3C2=O)cc1 [compound 6, (S)-4-((1'-oxo-1',3'-dihydro-1H,2'H-[2,2'-biinden]-2'-yl)methyl)benzoic acid] | – | – | – | – | – | – | inhibited NO production | –
6 | O=C(O)c1ccc(CC2(C3=Cc4ccccc4C3)Cc3ccccc3C2)cc1 [compound 7, 4-((1',3'-dihydro-1H,2'H-[2,2'-biinden]-2'-yl)methyl)benzoic acid] | – | 39.7 ± 4.95 | 2.676 ± 0.142 | 19.5 | – | – | inhibited NO production | IL-6 inhibition over CTRL 1 [3, 12]: less potent but statistically significant; cytotoxicity in SW480 cells [5]: no cytotoxicity effects; cytotoxicity in THP-1 macrophages [9]: no cytotoxicity effects
7 | O[C@@H]1c2ccccc2C[C@@]1(Cc1ccccc1)C1=Cc2ccccc2C1 [compound 8, (1S,2S)-2-benzyl-2,3-dihydro-1H,1'H-[2,2'-biinden]-1-ol] | – | – | 2.288 ± 0.059 | 31.2 | 0.075 ± 0.019 | 14.193 ± 1.685 | – | inhibition at 10 µM [3]: 95.5%; inhibition at 10 µM [4]: 33%
8 | O=C1c2ccccc2C[C@@]1(Cc1ccccc1)C1=Cc2ccccc2C1 [compound 9, (S)-2-benzyl-2,3-dihydro-1H,1'H-[2,2'-biinden]-1-one] | 20.5 ± 2.89 | – | – | – | – | – | inhibited NO production | –
9 | COc1c(O)cc2oc3cc(O)c(CC=C(C)C)c(O)c3c(=O)c2c1CC=C(C)C [α-mangostin, reference compound] | – | – | – | – | – | – | 61.63 ± 7.50% | IC50 [10]: 12.2 µM; IC50 ([6]; read-out: IC50 NO inhibition, LPS-induced SW480 cells): 8.87 ± 1.18 µM
10 | Infliximab: positive control; anti-TNF-α therapy for IBD treatment | – | – | – | – | 0.924 ± 0.180 | 0.002 ± 0 | – | % inhibition of TNF-α [4, 12]: 99.98%; level of IL-1β [11]: 0.329 ± 0.059 pg/µg ml
